# Results: ChEMBL document CHEMBL3286116, “Synthesis, biological evaluation and structure-activity correlation study of a series of imidazol-based compounds as Candida albicans inhibitors” (Eur J Med Chem, 2014)
# Assays:
# [1] = test system: Candida albicans; assay: Antifungal activity against Candida albicans ATCC 90028 after 48 hrs by CLSI broth microdilution method; format: functional; settings: ATCC 90028, 48 h
# How it was run: (§1)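 Yeast CLSI broth microdilution (M27-A3). Compounds dissolved in DMSO at 100× the top test concentration, then diluted as serial two-fold dilutions in RPMI 1640 to final 0.125–64. Inoculum was 1.0–1.5 × 10^3 cells mL−1, incubated at 35 °C and read for growth at 48 h. MIC is the lowest concentration giving ≥50% growth inhibition versus growth control. Reported as the median of five replicates and as the geometric mean.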
# [2] = test system: Candida albicans; assay: Antifungal activity against Candida albicans ATCC 20891 after 48 hrs by CLSI broth microdilution method; format: functional; settings: ATCC 20891, 48 h; how it was run: as §1
# [3] = test system: Candida albicans; assay: Antifungal activity against Candida albicans PMC 1011 after 48 hrs by CLSI broth microdilution method; format: functional; settings: PMC 1011, 48 h; how it was run: as §1
# [4] = test system: Pichia kudriavzevii; assay: Antifungal activity against Candida krusei DSM 6128 after 48 hrs by CLSI broth microdilution method; format: functional; settings: DSM 6128, 48 h; how it was run: as §1
# [5] = test system: Pichia kudriavzevii; assay: Antifungal activity against Candida krusei PMC 0613 after 48 hrs by CLSI broth microdilution method; format: functional; settings: PMC 0613, 48 h; how it was run: as §1
# [6] = test system: Candida tropicalis; assay: Antifungal activity against Candida tropicalis PMC 0910 after 48 hrs by CLSI broth microdilution method; format: functional; settings: PMC 0910, 48 h; how it was run: as §1
# [7] = test system: Candida tropicalis; assay: Antifungal activity against Candida tropicalis DSM 11953 after 48 hrs by CLSI broth microdilution method; format: functional; settings: DSM 11953, 48 h; how it was run: as §1
# [8] = test system: Candida parapsilosis; assay: Antifungal activity against Candida parapsilosis DSM 11224 after 48 hrs by CLSI broth microdilution method; format: functional; settings: Lodderomyces parapsilosis, DSM 11224, 48 h; how it was run: as §1
# [9] = test system: Candida parapsilosis; assay: Antifungal activity against Candida parapsilosis ATCC 22019 after 48 hrs by CLSI broth microdilution method; format: functional; settings: Lodderomyces parapsilosis, ATCC 22019, 48 h; how it was run: as §1
# [10] = test system: Nakaseomyces glabratus; assay: Antifungal activity against Candida glabrata PMC 0805 after 48 hrs by CLSI broth microdilution method; format: functional; settings: PMC 0805, 48 h; how it was run: as §1
# [11] = test system: Nakaseomyces glabratus; assay: Antifungal activity against Candida glabrata PMC 0807 after 48 hrs by CLSI broth microdilution method; format: functional; settings: PMC 0807, 48 h; how it was run: as §1
# [12] = test system: Cryptococcus neoformans; assay: Antifungal activity against Cryptococcus neoformans PMC 2123 after 72 hrs by CLSI broth microdilution method; format: functional; settings: PMC 2123, 72 h
# How it was run: (§2)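 Cryptococcus neoformans tested by CLSI broth microdilution in RPMI 1640, with serial two-fold dilutions from DMSO stocks at 100× the top concentration, final 0.125–64. Inoculum was 1.0–1.5 × 10^3 cells mL−1 at 35 °C, with growth read at 72 h. MIC is the lowest concentration with ≥50% growth inhibition versus control. Median of five replicates, plus geometric mean.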
# [13] = test system: Cryptococcus neoformans; assay: Antifungal activity against Cryptococcus neoformans PMC 2136 after 72 hrs by CLSI broth microdilution method; format: functional; settings: PMC 2136, 72 h; how it was run: as §2
# [14] = test system: Cryptococcus neoformans; assay: Antifungal activity against Cryptococcus neoformans PMC 2115 after 72 hrs by CLSI broth microdilution method; format: functional; settings: PMC 2115, 72 h; how it was run: as §2
# [15] = test system: Cryptococcus neoformans; assay: Antifungal activity against Cryptococcus neoformans PMC 2103 after 72 hrs by CLSI broth microdilution method; format: functional; settings: PMC 2103, 72 h; how it was run: as §2
# [16] = test system: Cryptococcus neoformans; assay: Antifungal activity against Cryptococcus neoformans PMC 2107 after 72 hrs by CLSI broth microdilution method; format: functional; settings: PMC 2107, 72 h; how it was run: as §2
# [17] = test system: Cryptococcus neoformans; assay: Antifungal activity against Cryptococcus neoformans PMC 2102 after 72 hrs by CLSI broth microdilution method; format: functional; settings: PMC 2102, 72 h; how it was run: as §2
# [18] = test system: Cryptococcus neoformans; assay: Antifungal activity against Cryptococcus neoformans DSM 11959 after 72 hrs by CLSI broth microdilution method; format: functional; settings: DSM 11959, 72 h; how it was run: as §2
# [19] = test system: Cryptococcus neoformans; assay: Antifungal activity against Cryptococcus neoformans PMC 2111 after 72 hrs by CLSI broth microdilution method; format: functional; settings: PMC 2111, 72 h; how it was run: as §2
# [20] = test system: Trichophyton mentagrophytes; assay: Antifungal activity against Trichophyton mentagrophytes DSM 4870 after 72 hrs by CLSI broth microdilution method; format: functional; settings: DSM 4870, 72 h
# How it was run: (§3)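 Dermatophytes tested by CLSI broth microdilution for filamentous fungi (M38-A2). Serial two-fold dilutions of DMSO-dissolved compound in RPMI 1640, final 0.125–64. Inoculum was 0.4–5 × 10^4 CFU mL−1, incubated at 35 °C and read at 72 h. MIC80 is the lowest concentration giving ≥80% growth inhibition versus growth control. Median of five replicates, plus geometric mean.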
# [21] = test system: Trichophyton mentagrophytes; assay: Antifungal activity against Trichophyton mentagrophytes PMC 6515 after 72 hrs by CLSI broth microdilution method; format: functional; settings: PMC 6515, 72 h; how it was run: as §3
# [22] = test system: Trichophyton mentagrophytes; assay: Antifungal activity against Trichophyton mentagrophytes PMC 6531 after 72 hrs by CLSI broth microdilution method; format: functional; settings: PMC 6531, 72 h; how it was run: as §3
# [23] = test system: Trichophyton mentagrophytes; assay: Antifungal activity against Trichophyton mentagrophytes PMC 6509 after 72 hrs by CLSI broth microdilution method; format: functional; settings: PMC 6509, 72 h; how it was run: as §3
# [24] = test system: Trichophyton mentagrophytes; assay: Antifungal activity against Trichophyton mentagrophytes PMC 6503 after 72 hrs by CLSI broth microdilution method; format: functional; settings: PMC 6503, 72 h; how it was run: as §3
# [25] = test system: Trichophyton mentagrophytes; assay: Antifungal activity against Trichophyton mentagrophytes PMC 6552 after 72 hrs by CLSI broth microdilution method; format: functional; settings: PMC 6552, 72 h; how it was run: as §3
# [26] = test system: Nannizzia gypsea; assay: Antifungal activity against Microsporum gypseum PMC 7303 after 72 hrs by CLSI broth microdilution method; format: functional; settings: PMC 7303, 72 h; how it was run: as §3
# [27] = test system: Nannizzia gypsea; assay: Antifungal activity against Microsporum gypseum PMC 7331 after 72 hrs by CLSI broth microdilution method; format: functional; settings: PMC 7331, 72 h; how it was run: as §3
# [28] = test system: Nannizzia gypsea; assay: Antifungal activity against Microsporum gypseum DSM 3824 after 72 hrs by CLSI broth microdilution method; format: functional; settings: DSM 3824, 72 h; how it was run: as §3
# [29] = Cytotoxicity against human A549 cells after 48 hrs by MTT assay; format: cell-based
# How it was run: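 A549 cells (ATCC CCL-185) seeded at 2 × 10^4/well in phenol-red-free RPMI 1640 with 10% FBS, L-glutamine, penicillin and streptomycin, at 37 °C and 5% CO2. Exposed 48 h to DMSO-dissolved compounds (final 16–256; at least five concentrations, triplicate). MTT added for 3–4 h, crystals solubilized, OD read at 570 nm. CC50 taken versus the DMSO control. Mean ± SD of two independent experiments.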
# [30] = test system: Candida albicans; assay: Antifungal activity against Candida albicans ATCC 24433 after 48 hrs by CLSI broth microdilution method; format: functional; settings: ATCC 24433, 48 h; how it was run: as §1
# [31] = test system: Candida albicans; assay: Antifungal activity against Candida albicans ATCC 3153 after 48 hrs by CLSI broth microdilution method; format: functional; settings: ATCC 3153, 48 h; how it was run: as §1
# [32] = test system: Candida albicans; assay: Antifungal activity against Candida albicans ATCC 10231 after 48 hrs by CLSI broth microdilution method; format: functional; settings: ATCC 10231, 48 h; how it was run: as §1
# [33] = test system: Candida albicans; assay: Antifungal activity against Candida albicans ATCC 76615 after 48 hrs by CLSI broth microdilution method; format: functional; settings: ATCC 76615, 48 h; how it was run: as §1
# [34] = test system: Candida albicans; assay: Antifungal activity against Candida albicans ATCC 10261 after 48 hrs by CLSI broth microdilution method; format: functional; settings: ATCC 10261, 48 h; how it was run: as §1
MIC50 [1],MIC50 [2],MIC50 [3],MIC50 [4],MIC50 [5],MIC50 [6],MIC50 [7],MIC50 [8],MIC50 [9],MIC50 [10],MIC50 [11],MIC50 [12],MIC50 [13],MIC50 [14],MIC50 [15],MIC50 [16],MIC50 [17],MIC50 [18],MIC50 [19],MIC80 [20],SMILES,further results
0.5 µg/mL,0.5 µg/mL,0.5 µg/mL,8 µg/mL,1 µg/mL,2 µg/mL,2 µg/mL,0.25 µg/mL,2 µg/mL,2 µg/mL,8 µg/mL,4 µg/mL,4 µg/mL,4 µg/mL,2 µg/mL,1 µg/mL,4 µg/mL,4 µg/mL,4 µg/mL,16 µg/mL,O=C(OC(Cn1ccnc1)c1ccc(F)cc1)N1CCN(c2ccc(Cl)cc2)CC1 (stereo not given),MIC80 [21]: 8 µg/mL; MIC80 [22]: 8 µg/mL; MIC80 [23]: 16 µg/mL; MIC80 [24]: 16 µg/mL; MIC80 [25]: 32 µg/mL; MIC80 [26]: 16 µg/mL; MIC80 [27]: 4 µg/mL; MIC80 [28]: 16 µg/mL; CC50 at 48 h [29]: 78.4 µg/mL; MIC50 [30]: 4 µg/mL; MIC50 [31]: 8 µg/mL; MIC50 [32]: 2 µg/mL; MIC50 [33]: 8 µg/mL; MIC50 [34]: 1 µg/mL
32 µg/mL,128 µg/mL,32 µg/mL,128 µg/mL,32 µg/mL,128 µg/mL,64 µg/mL,32 µg/mL,16 µg/mL,32 µg/mL,128 µg/mL,128 µg/mL,64 µg/mL,128 µg/mL,64 µg/mL,128 µg/mL,128 µg/mL,64 µg/mL,128 µg/mL,128 µg/mL,O=C(OC(Cn1ccnc1)c1ccc(F)cc1)N1CCN(C(=O)c2ccco2)CC1 (stereo not given),MIC80 [21]: 128 µg/mL; MIC80 [22]: 64 µg/mL; MIC80 [23]: 64 µg/mL; MIC80 [24]: 128 µg/mL; MIC80 [25]: 128 µg/mL; MIC80 [26]: 128 µg/mL; MIC80 [27]: 128 µg/mL; MIC80 [28]: 128 µg/mL; MIC50 [30]: 128 µg/mL; MIC50 [31]: 128 µg/mL; MIC50 [32]: 64 µg/mL; MIC50 [33]: 128 µg/mL; MIC50 [34]: 128 µg/mL
4 µg/mL,8 µg/mL,4 µg/mL,128 µg/mL,8 µg/mL,16 µg/mL,64 µg/mL,8 µg/mL,1 µg/mL,8 µg/mL,32 µg/mL,2 µg/mL,2 µg/mL,4 µg/mL,2 µg/mL,2 µg/mL,4 µg/mL,2 µg/mL,2 µg/mL,8 µg/mL,O=C(O[C@@H](Cn1ccnc1)c1ccc(Cl)cc1)N1CCN(c2ccc(Cl)cc2)CC1,MIC80 [21]: 4 µg/mL; MIC80 [22]: 8 µg/mL; MIC80 [23]: 8 µg/mL; MIC80 [24]: 4 µg/mL; MIC80 [25]: 8 µg/mL; MIC80 [26]: 8 µg/mL; MIC80 [27]: 16 µg/mL; MIC80 [28]: 8 µg/mL; MIC50 [30]: 8 µg/mL; MIC50 [31]: 4 µg/mL; MIC50 [32]: 8 µg/mL; MIC50 [33]: 8 µg/mL; MIC50 [34]: 4 µg/mL
